Experimental data from ChEMBL document CHEMBL1126734, “Synthesis of phosphocholine and quaternary amine ether lipids and evaluation of in vitro antineoplastic activity” (1993).

What was measured:
[1] = system: HL-60; assay: Standard thymidine incorporation assay (TdR) was carried out for 48 hr and involved a 24-h pulse of [3H]- thymidine (n=5) and ID50 value was evaluated; assay type: functional; conditions: Homo sapiens, read-out: ID50 (the source's name)
Method in brief: (§1)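 HL-60 human promyelocytic leukemia cells in RPMI 1640 with 10% heat-inactivated FBS, 37 °C, 5% CO2. Log-phase cells seeded at 5 × 10^4/well with inhibitor dilutions from ethanol stocks (1 or 10 mg/mL). At 24 h, pulsed with 1.0 μCi [methyl-3H]thymidine (6.7 Ci/mmol) for a further 24 h. Harvested onto glass fiber filters and counted by liquid scintillation as % of control. Quadruplicate determinations. Values in μM.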

[2] = system: HL-60; assay: Trypan blue exclusion assay (TB) was carried out for 48 hr and the in vitro ID50 value was evaluated in the HL-60 leukemic cell system (n=4); assay type: functional; conditions: Homo sapiens, HL-60, 48 h; read-out: ID50 (the source's name)
Method in brief: (§2)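 HL-60 human promyelocytic leukemia cells were grown in suspension in RPMI 1640 with 10% heat-inactivated FBS, penicillin/streptomycin, 2 mM L-glutamine and 0.22% NaHCO3 at 37 °C under 5% CO2. Cells at 5 × 10^5/mL were exposed to various inhibitor concentrations diluted from ethanol stocks into medium for 48 h. Trypan blue in PBS was then added and viable cells were counted by hemocytometer. Triplicate determinations; values in μM.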

[3] = system: HL-60; assay: Standard thymidine incorporation assay (TdR) was carried out for 48 hr and involved a 24-h pulse of [3H]- thymidine (n=3) and ID50 value was evaluated; assay type: functional; conditions: Homo sapiens, read-out: ID50 (the source's name); method in brief: as §1
[4] = system: HL-60; assay: Standard thymidine incorporation assay (TdR) was carried out for 48 hr and involved a 24-h pulse of [3H]- thymidine (n=1) and ID50 value was evaluated; assay type: functional; conditions: Homo sapiens, read-out: ID50 (the source's name); method in brief: as §1
[5] = system: HL-60; assay: Trypan blue exclusion assay (TB) was carried out for 48 hr and the in vitro ID50 value was evaluated in the HL-60 leukemic cell system (n=2); assay type: functional; conditions: Homo sapiens, HL-60, 48 h; read-out: ID50 (the source's name); method in brief: as §2
[6] = system: HL-60; assay: Trypan blue exclusion assay (TB) was carried out for 48 hr and the in vitro ID50 value was evaluated in the HL-60 leukemic cell system (n=1); assay type: functional, Homo sapiens; conditions: read-out: ID50 (the source's name); method in brief: as §2
[7] = system: HL-60; assay: Standard thymidine incorporation assay (TdR) was carried out for 48 hr with an 8 hr pulse of [3H]- thymidine (TdR8) (n=6) and ID50 value was evaluated; assay type: functional; conditions: Homo sapiens, read-out: ID50 (the source's name)
Method in brief: (§3)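 HL-60 leukemia suspension cultures grown in RPMI 1640/10% FBS at 37 °C, 5% CO2. Cells seeded at 5 × 10^4/well with inhibitors diluted from ethanol stocks. 48-h exposure, with 1.0 μCi [methyl-3H]thymidine (6.7 Ci/mmol) added for the last 8 h. Filter-harvested cells counted by liquid scintillation, uptake expressed as percent of control. Quadruplicate determinations. Results in μM.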

[8] = system: HL-60; assay: Trypan blue exclusion assay (TB) was carried out for 48 h and the in vitro ID50 value was evaluated in the HL-60 leukemic cell system (n=3); assay type: functional; conditions: Homo sapiens, HL-60, 48 h; read-out: ID50 (the source's name); method in brief: as §2
[9] = system: HL-60; assay: Standard thymidine incorporation assay (TdR) was carried out for 48 hr and involved a 24-h pulse of [3H]- thymidine (n=2) and ID50 value was evaluated; assay type: functional; conditions: Homo sapiens, read-out: ID50 (the source's name); method in brief: as §1
[10] = system: HL-60; assay: Standard thymidine incorporation assay (TdR) was carried out for 48 hr with an 8 hr pulse of [3H]- thymidine (TdR8) (n=4) and ID50 value was evaluated; assay type: functional; conditions: Homo sapiens, read-out: ID50 (the source's name); method in brief: as §3
[11] = system: HL-60; assay: Standard thymidine incorporation assay (TdR) was carried out for 48 hr with an 8 hr pulse of [3H]- thymidine (TdR8) (n=16) and ID50 value was evaluated; assay type: functional; conditions: Homo sapiens, read-out: ID50 (the source's name); method in brief: as §3
[12] = system: HL-60; assay: Standard thymidine incorporation assay (TdR) was carried out for 48 hr and involved a 24-h pulse of [3H]- thymidine (n=21) and ID50 value was evaluated; assay type: functional; conditions: Homo sapiens, read-out: ID50 (the source's name); method in brief: as §1
[13] = system: HL-60; assay: Trypan blue exclusion assay (TB) was carried out for 48 hr and the in vitro ID50 value was evaluated in the HL-60 leukemic cell system (n=33); assay type: functional; conditions: Homo sapiens, HL-60, 48 h; read-out: ID50 (the source's name); method in brief: as §2
[14] = system: HL-60; assay: Standard thymidine incorporation assay (TdR) was carried out for 48 hr with an 8 hr pulse of [3H]- thymidine (TdR8) (n=5) and ID50 value was evaluated; assay type: functional; conditions: Homo sapiens, read-out: ID50 (the source's name); method in brief: as §3
[15] = system: HL-60; assay: Standard thymidine incorporation assay (TdR) was carried out for 48 hr with an 8 hr pulse of [3H]- thymidine (TdR8) (n=3) and ID50 value was evaluated; assay type: functional; conditions: Homo sapiens, read-out: ID50 (the source's name); method in brief: as §3
[16] = system: HL-60; assay: Standard thymidine incorporation assay (TdR) was carried out for 48 hr with an 8 hr pulse of [3H]- thymidine (TdR8) (n=1) and ID50 value was evaluated; assay type: functional; conditions: Homo sapiens, read-out: ID50 (the source's name); method in brief: as §3
[17] = system: HL-60; assay: Standard thymidine incorporation assay (TdR) was carried out for 48 h and involved a 24-h pulse of [3H]- thymidine (n=6) and ID50 value was evaluated; assay type: functional; conditions: Homo sapiens, read-out: ID50 (the source's name); method in brief: as §1
[18] = system: HL-60; assay: Trypan blue exclusion assay (TB) was carried out for 48 hr and the in vitro ID50 value was evaluated in the HL-60 leukemic cell system (n=9); assay type: functional; conditions: Homo sapiens, HL-60, 48 h; read-out: ID50 (the source's name); method in brief: as §2
[19] = system: HL-60; assay: Standard thymidine incorporation assay (TdR) was carried out for 48 hr with an 8 hr pulse of [3H]- thymidine (TdR8) (n=7) and ID50 value was evaluated; assay type: functional; conditions: Homo sapiens, read-out: ID50 (the source's name); method in brief: as §3

## CCCCCCCCCCCCCCCCCC(=O)NCC(COP(=O)([O-])OCC[N+](C)(C)C)OCC (stereo not drawn)
[1]
  IC50: 3.3 µM
[2]
  IC50: 1.64 µM

## CCCCCCCCCCCCCCCCCC(=O)NCC(COP(=O)([O-])OCC[N+](C)(C)C)OCCCCCCCCCCCCCC (stereo not drawn)
[3]
  IC50: > 100 µM

## CCCCCCCCCCCCCCCCSCC[n+]1ccccc1
[4]
  IC50: 2.28 µM

## CCCCCCCCCCCCCCCCCCSCC(C)(COP(=O)([O-])OCC[N+](C)(C)C)OCC (stereo not drawn)
[5]
  IC50: 3.83 µM

## CCCCCCCCCCCCCCCCOCC(COP(=O)([O-])OCC[n+]1ccccc1)OCC (stereo not drawn)
[3]
  IC50: 2.56 µM
[6]; Homo sapiens, HL-60, 48 h
  IC50: 2.64 µM

## CCCCCCCCCCCCCCCCSCC(C[N+](C)(C)CC(O)CO)OC (stereo not drawn)
[1]
  IC50: 3.05 µM
[7]
  IC50: 1.9 µM
[8]
  IC50: 3.62 µM

## CCCCCCCCCCCCCCC(CSCC(COP(=O)([O-])OCC[N+](C)(C)C)OCC)OC (stereo not drawn)
[9]
  IC50: 2.47 µM
[8]
  IC50: 3.39 µM

## CCCCCCCCCCCCCCCCCC(=O)NCCCOP(=O)([O-])OCC[n+]1ccccc1
[3]
  IC50: 4.33 µM
[8]
  IC50: 4.16 µM

## CCCCCCCCCCCCSCC(C[N+](C)(C)C)OC (stereo not drawn)
[4]
  IC50: 2.26 µM

## CCCCCCCCCCCCCCCCCC(=O)N(C)CC(COP(=O)([O-])OCC[N+](C)(C)C)OC (stereo not drawn)
[9]
  IC50: 4.02 µM
[10]
  IC50: 3.44 µM
[8]
  IC50: 3.97 µM

## CCCCCCCCCCCCCCCCOCC(COP(=O)([O-])OCC[N+](C)(C)C)(OC)OC
[6]; Homo sapiens, HL-60, 48 h
  IC50: 3.38 µM

## CCCCCCCCCCCCCCCCCC(=O)NCCCOP(=O)([O-])OCC[N+](C)(C)C
[3]
  IC50: 6.08 µM
[8]
  IC50: 5.48 µM

## CCCCCCCCCCCCCCCCCCOCC(COP(=O)([O-])OCC[N+](C)(C)C)OC (stereo not drawn) [EDELFOSINE]
[11]
  IC50: 2.41 µM
[12]
  IC50: 2.38 µM
[13]
  IC50: 2.48 µM

## CCCCCCCCCCCCCCCCOCC(COP(=O)(O)OCCNC(C)C)OCC (stereo not drawn)
[6]; Homo sapiens, HL-60, 48 h
  IC50: 4.7 µM

## CCCCCCCCCCCCCCCCCCOCC(C[N+]1(C)CCC(O)CC1)OCC (stereo not drawn)
[9]
  IC50: 4.3 µM

## CCCCCCCCCCCCCCCCCCOCC(C[N+]1(C)CCOCC1)OCC (stereo not drawn)
[9]
  IC50: 3.92 µM
[6]; Homo sapiens, HL-60, 48 h
  IC50: 2.92 µM

## CCCCCCCCCCCCCCCCOCC(C[S+](C)CCO)OC (stereo not drawn)
[3]
  IC50: 2.01 µM
[14]
  IC50: 2.03 µM
[8]
  IC50: 2.49 µM

## CCCCCCCCCCCCCCCCSCC[N+](C)(C)CCO
[4]
  IC50: 3.95 µM

## CCCCCCCCCCCCCCCCSCC(COP(=O)([O-])OCC[N+](C)(C)C)OCC (stereo in doubt; 2)
[3]
  IC50: 2.19 µM
[15]
  IC50: 3.11 µM
[6]
  IC50: 2.25 µM

## CCCCCCCCCCCCCCCCOCC(C[n+]1cccc(CO)c1)OC (stereo not drawn)
[9]
  IC50: 1.68 µM
[10]
  IC50: 0.85 µM
[2]
  IC50: 1.07 µM

## CCCCCCCCCCCCCCCCOCC(CSCC[N+](C)(C)C)OC (stereo not drawn)
[9]
  IC50: 2.4 µM
[10]
  IC50: 1.85 µM
[8]
  IC50: 2.23 µM

## CCCCCCCCCCCCCCCCSCC(COP(=O)([O-])OCC[N+](C)(C)C)OCC (stereo in doubt; 5)
[6]
  IC50: 6.75 µM

## CCCCCCCCCCCCCCCCCCOCC(COP(=O)([O-])OCC[N+](C)(C)Cc1ccccc1)OCC (stereo not drawn)
[6]; Homo sapiens, HL-60, 48 h
  IC50: 3.65 µM

## CCCCCCCCCCCCCCCCSCC(C[N+](C)(C)C)OCCCCC (stereo not drawn)
[16]
  IC50: 5.02 µM
[4]
  IC50: 4.97 µM
[6]; Homo sapiens, HL-60, 48 h
  IC50: 6.14 µM

## CCCCCCCCCCCCCCCCOCC(COCCCC[N+](C)(C)CCCO)OC (stereo not drawn)
[9]
  IC50: 1.98 µM
[10]
  IC50: 1.21 µM
[8]
  IC50: 1.83 µM

## CCCCCCCCCCCCCCCCSCC(C[N+]1(C)CCCC1)OCC (stereo not drawn)
[16]
  IC50: 1.9 µM
[4]
  IC50: 2.09 µM

## CCCCCCCCCCCCCCCCCCSCC(C[N+](C)(C)CCCO)OC (stereo not drawn)
[17]
  IC50: 3.51 µM
[18]
  IC50: 2.93 µM
[19]
  IC50: 2.46 µM

## CCCCCCCCCCCCCCCCCCCC(=O)NCC(COP(=O)([O-])OCC[N+](C)(C)C)OCC (stereo not drawn)
[9]
  IC50: 3.39 µM
[10]
  IC50: 2.71 µM
[8]
  IC50: 3.17 µM

## CCCCCCCCCCCCCCCCSCC(COC)C[N+](C)(C)C (stereo not drawn)
[4]
  IC50: 3.52 µM

## CCCCCCCCCCCCCCCCSCC(COC)C[N+](C)(C)CCCO (stereo not drawn)
[4]
  IC50: 3.46 µM

## CCCCCCCCOCC(C[N+](C)(C)C)OC (stereo not drawn)
[15]
  IC50: 27 µM
[8]
  IC50: 21.2 µM

## CCCCCCCCCCCCCCCCSCC(C[N+](C)(C)CCO)OC (stereo not drawn)
[1]
  IC50: 4.34 µM
[15]
  IC50: 3.37 µM
[2]
  IC50: 3.86 µM

## CCCCCCCCCCCCCCCCSCCC[N+]1(C)CCC(O)C1 (stereo not drawn)
[4]
  IC50: 3.77 µM

## CCCCCCC(=O)CCCCCCCCCOCC(COP(=O)([O-])OCC[N+](C)(C)C)OCC (stereo not drawn)
[9]
  IC50: 21.9 µM
[5]
  IC50: 13 µM

## CCCCCCCCCCCCCCCCCC(=O)NCCOP(=O)([O-])OCC[N+](C)(C)C
[9]
  IC50: 7.02 µM
[10]
  IC50: 5.73 µM
[5]
  IC50: 4.56 µM

## CCCCCCCCCCCCCCCCSCCOP(=O)([O-])OCC[N+](C)(C)C
[4]
  IC50: 5.16 µM
[6]; Homo sapiens, HL-60, 48 h
  IC50: 4.15 µM

## CCCCCCCCCCCCCCCCSCC(C[n+]1ccsc1)OC (stereo not drawn)
[9]
  IC50: 7.17 µM
[6]; Homo sapiens, HL-60, 48 h
  IC50: 8.75 µM

## CCCCCCCCCCCCCCCCSCC(C[N+](C)(C)CCO)OCCCCCC (stereo not drawn)
[4]
  IC50: 7.15 µM

## CCCCCCCCCCCCCCCCSCC(COP(=O)([O-])OCC[N+](C)(C)C)OCCC (stereo not drawn)
[9]
  IC50: 2.19 µM
[8]
  IC50: 2.73 µM

## CCCCCCCCCCCCCCCCSCC(COP(=O)(O)OCC[N+](CC)(CC)CC)OCC (stereo not drawn)
[6]; Homo sapiens, HL-60, 48 h
  IC50: 3.31 µM
